Source: ChEMBL document CHEMBL4706681, “New 2-Pyrazoline and Hydrazone Derivatives as Potent and Selective Monoamine Oxidase A Inhibitors” (J Med Chem, 2021)

How the values were obtained:
[1] = Permeability of compound in PBS/EtOH buffer (70:30) at 25 ug/ml incubated for 16 hrs by UV plate reader based PAMPA-BBB
[2] = target: T1, Amine oxidase [flavin-containing] B (Homo sapiens, UniProt P27338); assay: Inhibition of recombinant human MAO-B expressed in baculovirus infected BTI insect cells using p-tyramine as substrate incubated for 30 mins by Amplex red reagent based fluorescence analysis; format: cell-based
T1 sequence (P27338 whole entry): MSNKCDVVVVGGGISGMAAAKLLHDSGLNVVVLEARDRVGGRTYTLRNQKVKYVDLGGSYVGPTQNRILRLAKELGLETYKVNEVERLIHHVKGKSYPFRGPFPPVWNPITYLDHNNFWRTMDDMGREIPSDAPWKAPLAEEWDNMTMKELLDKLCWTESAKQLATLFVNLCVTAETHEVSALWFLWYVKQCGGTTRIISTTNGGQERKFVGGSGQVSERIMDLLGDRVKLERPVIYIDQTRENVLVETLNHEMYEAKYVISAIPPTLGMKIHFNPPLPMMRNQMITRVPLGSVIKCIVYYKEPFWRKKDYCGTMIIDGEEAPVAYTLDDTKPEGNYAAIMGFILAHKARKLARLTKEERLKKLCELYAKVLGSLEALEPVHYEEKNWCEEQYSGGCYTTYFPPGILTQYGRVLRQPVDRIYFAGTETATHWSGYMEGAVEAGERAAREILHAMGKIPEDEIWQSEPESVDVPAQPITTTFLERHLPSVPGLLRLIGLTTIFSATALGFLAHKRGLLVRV

[3] = Selectivity index, ratio of Ki for inhibition of recombinant human MAO-A to Ki for inhibition of recombinant human MAO-B using p-tyramine as substrate
[4] = target: T2, Amine oxidase [flavin-containing] A (Homo sapiens, UniProt P21397); assay: Inhibition of recombinant human MAO-A expressed in baculovirus infected BTI insect cells using p-tyramine as substrate incubated for 30 mins by Amplex red reagent based fluorescence analysis
T2 sequence (P21397 whole entry): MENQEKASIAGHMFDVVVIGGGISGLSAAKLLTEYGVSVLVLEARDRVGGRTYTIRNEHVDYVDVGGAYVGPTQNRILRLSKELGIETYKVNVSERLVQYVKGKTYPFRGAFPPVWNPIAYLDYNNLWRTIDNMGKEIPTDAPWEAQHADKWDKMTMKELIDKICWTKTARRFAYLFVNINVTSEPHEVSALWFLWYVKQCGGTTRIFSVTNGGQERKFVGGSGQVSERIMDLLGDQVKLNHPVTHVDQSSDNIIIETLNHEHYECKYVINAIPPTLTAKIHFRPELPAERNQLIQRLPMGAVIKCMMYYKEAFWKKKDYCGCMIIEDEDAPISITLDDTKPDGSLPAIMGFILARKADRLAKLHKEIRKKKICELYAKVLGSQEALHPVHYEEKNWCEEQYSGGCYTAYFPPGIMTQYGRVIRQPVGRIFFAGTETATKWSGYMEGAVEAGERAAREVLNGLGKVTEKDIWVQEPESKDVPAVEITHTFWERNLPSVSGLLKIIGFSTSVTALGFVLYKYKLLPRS

[5] = target: T1, Amine oxidase [flavin-containing] B; assay: Reversible inhibition of human MAO-B assessed as residual enzyme activity at 4 fold IC50 incubated for 15 mins and measured before dialysis relative to control
Outline: (§1)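 Dialysed (MWCO 12 000) at 4 °C for 24 h against 100 mM potassium phosphate pH 7.4, 5% sucrose, buffer changed twice. Dialysed and undialysed mixtures assayed together; residual activity from triplicates.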

[6] = target: T2, Amine oxidase [flavin-containing] A; assay: Reversible inhibition of human MAO-A assessed as residual enzyme activity at 4 fold IC50 incubated for 15 mins and measured before dialysis by dialysis method relative to control; outline: as §1
[7] = target: T1, Amine oxidase [flavin-containing] B; assay: Reversible inhibition of human MAO-B assessed as residual enzyme activity at 4 fold IC50 incubated for 15 mins and measured 24 hrs post dialysis relative to control; conditions: 24.25 h, time 1455 min; outline: as §1
[8] = Cytotoxicity against human HepG2 cells assessed as cell viability at 7.5 uM incubated for 2 hrs by MTT assay relative to control; format: cell-based; conditions: read-out: Activity
Outline: (§2)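 HepG2 human hepatoma cells; viability read by MTT assay, with 0.1% DMSO as vehicle control. Viability given as % of control, mean ± SEM (n = 3); p < 0.05 taken as significant.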

[9] = Cytotoxicity against human HepG2 cells assessed as cell viability at 30 uM incubated for 2 hrs by MTT assay relative to control; format: cell-based; conditions: read-out: Activity; outline: as §2
[10] = Cytotoxicity against human HepG2 cells assessed as cell viability at 15 uM incubated for 2 hrs by MTT assay relative to control; format: cell-based; conditions: read-out: Activity; outline: as §2
[11] = target: T2, Amine oxidase [flavin-containing] A; assay: Reversible inhibition of human MAO-A assessed as residual enzyme activity at 4 fold IC50 incubated for 15 mins and measured 24 hrs post dialysis by dialysis method relative to control; conditions: 24.25 h, time 1455 min; outline: as §1

| Compound | Ki [2] | Ratio Ki [3] | Ki [4] | other results |
| --- | --- | --- | --- | --- |
| CCn1cc(C(=O)O)c(=O)c2cc(F)c(N3CCNC(C)C3)c(F)c21 (centres undefined) [LOMEFLOXACIN] | – | – | – | Papp at 16 h, 25 ug/ml [1]: 0.99 ×10⁻⁶ cm/s |
| COc1ccccc1C(/C=C/c1ccccc1)=N/NC(=O)Cn1c(=O)oc2ccc(C)cc21 | 54 µM | 2.22 10^-4No_unit | 0.012 µM | – |
| COc1ccccc1C1=NN(C(=O)Cn2c(=O)oc3ccc(Cl)cc32)C(c2ccccc2Cl)C1 (centres undefined) | 11 µM | 0.005 | 0.05 µM | – |
| Cc1ccc(C2=NN(C(=O)Cn3c(=O)oc4ccc(Cl)cc43)C(c3ccccc3)C2)cc1 (centres undefined) | 55.6 µM | 3.6 10^-4No_unit | 0.02 µM | – |
| COc1ccc(C2=NN(C(=O)Cn3c(=O)oc4ccc(Cl)cc43)C(c3ccccc3Cl)C2)cc1 (centres undefined) | 25.6 µM | 0.003 | 0.065 µM | – |
| COc1ccc(C2=NN(C(=O)Cn3c(=O)oc4ccc(C)cc43)C(c3ccccc3)C2)cc1 (centres undefined) | 7.5 µM | 0.107 | 0.8 µM | – |
| COc1ccccc1C(/C=C/c1ccccc1Cl)=N/NC(=O)Cn1c(=O)oc2ccc(C)cc21 | 16.6 µM | 6.65 10^-4No_unit | 0.011 µM | – |
| O=C(Cn1c(=O)oc2ccccc21)N/N=C(\C=C\c1ccccc1)c1ccccc1 | 19 µM | 5.26 10^-5No_unit | 0.001 µM | – |
| COc1ccccc1/C=C/C(=N\NC(=O)Cn1c(=O)oc2ccc(Cl)cc21)c1ccccc1 | 2.75 µM | 7.27 10^-5No_unit | 0.001 µM | Activity [5]: 77.29%; Activity [6]: 19.55%; Activity [7]: 97%; Papp at 16 h, 25 ug/ml [1]: 14.6 ×10⁻⁶ cm/s; viability at 2 h, 7.5 µM [8]: 91.3%; viability at 2 h, 30 µM [9]: 87.7%; viability at 2 h, 15 µM [10]: 89%; Activity [11]: 92.24% |
| Cc1ccc(C2CC(c3ccccc3)=NN2C(=O)Cn2c(=O)oc3ccc(C)cc32)cc1 (centres undefined) | 5.22 µM | 0.002 | 0.008 µM | – |
| COc1ccccc1C1=NN(C(=O)Cn2c(=O)oc3ccc(C)cc32)C(c2ccccc2Cl)C1 (centres undefined) | 15.9 µM | 0.019 | 0.308 µM | – |
| COc1cccc(C2=NN(C(=O)Cn3c(=O)oc4ccc(C)cc43)C(c3ccccc3Cl)C2)c1 (centres undefined) | 24.3 µM | 4.52 10^-4No_unit | 0.011 µM | – |
| COc1cccc(C2CC(c3ccc(C)cc3)=NN2C(=O)Cn2c(=O)oc3ccccc32)c1OC (centres undefined) | 120 µM | 2.32 10^-4No_unit | 0.028 µM | – |
| COc1ccc(C2CC(c3ccccc3)=NN2C(=O)Cn2c(=O)oc3ccc(Cl)cc32)cc1OC (centres undefined) | 50.2 µM | 0.06 | 3 µM | – |
| COc1cccc(/C=C/C(=N\NC(=O)Cn2c(=O)oc3ccccc32)c2ccccc2)c1 | 8.9 µM | 1.12 10^-4No_unit | 0.001 µM | – |
| COc1ccc(C2=NN(C(=O)Cn3c(=O)oc4ccc(C)cc43)C(c3ccccc3Cl)C2)cc1 (centres undefined) | 0.4 µM | 0.045 | 0.018 µM | – |
| COc1cccc(C2CC(c3ccc(C)cc3)=NN2C(=O)Cn2c(=O)oc3ccc(Cl)cc32)c1OC (centres undefined) | 91.3 µM | 0.006 | 0.51 µM | – |
| COc1cccc(C2CC(c3ccccc3)=NN2C(=O)Cn2c(=O)oc3ccc(C)cc32)c1 (centres undefined) | 21.3 µM | 2.35 10^-4No_unit | 0.005 µM | – |
| Cc1ccc(C2CC(c3ccccc3)=NN2C(=O)Cn2c(=O)oc3ccc(Cl)cc32)cc1 (centres undefined) | 8.55 µM | 0.005 | 0.04 µM | – |

| Compound | Ki [2] | Ratio Ki [3] | Ki [4] | other results |
| --- | --- | --- | --- | --- |
| COc1cccc(C2CC(c3ccc(C)cc3)=NN2C(=O)Cn2c(=O)oc3ccc(C)cc32)c1OC (centres undefined) | 52 µM | 0.005 | 0.266 µM | – |
| NCCc1ccc(O)c(O)c1 [DOPAMINE] | – | – | – | Papp at 16 h, 25 ug/ml [1]: 0.32 ×10⁻⁶ cm/s |
| C[C@]12CC[C@@H]3c4ccc(O)cc4CC[C@H]3[C@@H]1CC[C@@H]2O [ESTRADIOL] | – | – | – | Papp at 16 h, 25 ug/ml [1]: 9.99 ×10⁻⁶ cm/s |
| Cc1ccc(C2=NN(C(=O)Cn3c(=O)oc4ccc(C)cc43)C(c3ccccc3)C2)cc1 (centres undefined) | 29 µM | 0.002 | 0.05 µM | – |
| COc1ccc(C2=NN(C(=O)Cn3c(=O)oc4ccccc43)C(c3ccccc3)C2)cc1 (centres undefined) | 9 µM | 0.001 | 0.011 µM | – |
| COc1ccccc1C(/C=C/c1ccccc1Cl)=N/NC(=O)Cn1c(=O)oc2ccc(Cl)cc21 | 9.27 µM | 1.08 10^-4No_unit | 0.001 µM | Activity [5]: 77.22%; Activity [6]: 21.91%; Activity [7]: 93.41%; Papp at 16 h, 25 ug/ml [1]: 14 ×10⁻⁶ cm/s; viability at 2 h, 7.5 µM [8]: 92.1%; viability at 2 h, 30 µM [9]: 87.4%; viability at 2 h, 15 µM [10]: 90.6%; Activity [11]: 93.26% |
| COc1cccc(C2=NN(C(=O)Cn3c(=O)oc4ccccc43)C(c3ccccc3Cl)C2)c1 (centres undefined) | 7.5 µM | 0.008 | 0.06 µM | – |
| COc1cccc(C2CC(c3ccccc3)=NN2C(=O)Cn2c(=O)oc3ccc(Cl)cc32)c1 (centres undefined) | 1 µM | 0.985 | 0.985 µM | – |
| COc1ccccc1C1=NN(C(=O)Cn2c(=O)oc3ccccc32)C(c2ccccc2Cl)C1 (centres undefined) | 1.15 µM | 0.011 | 0.013 µM | – |
| COc1ccc(C2=NN(C(=O)Cn3c(=O)oc4ccccc43)C(c3cccc(OC)c3OC)C2)cc1 (centres undefined) | 255 µM | 4.9 10^-4No_unit | 0.125 µM | – |
| NCCNC(=O)c1ccc(Cl)cn1 [LAZABEMIDE] | – | – | > 250 µM | Activity [5]: 89%; Activity [6]: 11%; Activity [7]: 99%; viability at 2 h, 7.5 µM [8]: 92.4%; viability at 2 h, 30 µM [9]: 85.6%; viability at 2 h, 15 µM [10]: 89.7%; Activity [11]: 97% |
| COc1ccccc1C(/C=C/c1ccccc1Cl)=N/NC(=O)Cn1c(=O)oc2ccccc21 | 60 µM | 6.66 10^-5No_unit | 0.004 µM | – |
| COc1ccc(C(/C=C/c2ccccc2Cl)=N/NC(=O)Cn2c(=O)oc3ccccc32)cc1 | 35 µM | 3.43 10^-5No_unit | 0.001 µM | – |
| Cc1ccc(C2=NN(C(=O)Cn3c(=O)oc4ccccc43)C(c3ccccc3)C2)cc1 (centres undefined) | 5.55 µM | 0.003 | 0.019 µM | – |
| COc1ccc(C2=NN(C(=O)Cn3c(=O)oc4ccc(Cl)cc43)C(c3ccccc3)C2)cc1 (centres undefined) | 1.95 µM | 0.002 | 0.004 µM | – |
| COc1ccc(C2CC(c3ccccc3)=NN2C(=O)Cn2c(=O)oc3ccc(C)cc32)cc1OC (centres undefined) | 41.3 µM | 0.004 | 0.17 µM | – |
| COc1cccc(C2=NN(C(=O)Cn3c(=O)oc4ccc(Cl)cc43)C(c3ccccc3Cl)C2)c1 (centres undefined) | 2.55 µM | 0.05 | 0.12 µM | – |
| Cc1ccc(C2CC(c3ccccc3)=NN2C(=O)Cn2c(=O)oc3ccccc32)cc1 (centres undefined) | 8.95 µM | 0.000446 | 0.004 µM | – |
| COc1ccc(C2=NN(C(=O)Cn3c(=O)oc4ccc(Cl)cc43)C(c3cccc(OC)c3OC)C2)cc1 (centres undefined) | 8000 µM | 1.94 10^-4No_unit | 1.55 µM | – |
